Reference: publication PMC11406440 (Food and chemical toxicology : an international journal …, 2024)

Key:
[1] = test system: liver; test: Liver gene expression; type: in vivo, B6C3F1 mice
How it was run: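 Mice were dosed daily on both ears (25 μl/ear; acetone vehicle or 1.25, 2.5, 5% w/v) for 28 days. Half an ear pinna or the caudate liver lobe was homogenized in Buffer RLT, and total RNA was column-isolated with DNase treatment. TaqMan qPCR gave relative fold change (2−ΔΔCT) versus vehicle controls, normalized to β-actin. Liver used 4–5 mice/group, one-way ANOVA/Dunnett or Kruskal-Wallis/Dunn.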

[2] = test system: B6C3F1 mice; test: Organ and body weights after 28-day dermal exposure; type: in vivo; conditions: 28 days
How it was run: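 Female B6C3F1 mice (5/group) were treated topically on both ears (25 μl/ear) with acetone or 1.25, 2.5, 5% w/v test compound once daily for 28 days. They were weighed at necropsy about 24 h after the last dose. Liver, spleen, kidneys and thymus were cleaned of connective tissue and weighed. Organ weights were reported relative to body weight and uncorrected; dose trend was tested.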

[3] = PFHxS concentration in serum and urine after dermal exposure; type: in vivo, B6C3F1 mice; conditions: 28 days; for Urine PFHxS concentration: 5 pooled samples; for PFHxS serum concentration: 24 h after last exposure
How it was run: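 Mice received 25 μl/ear of acetone or 1.25, 2.5, 5% w/v test compound on both ears daily for 28 days. About 24 h after the last exposure, serum was taken by cardiac puncture (5 mice/group) and urine was pooled per group. Analysis was solid-phase extraction with LC/MS/MS (BEH C18, EPA method 537), linear isomer only. Serum was compared with vehicle by one-way ANOVA.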

[4] = PFHxS exposure, 28 days (discussion, approximate)
[5] = all three concentrations of PFHxS, 28 days

Structure (SMILES): O=S(=O)(O)C(F)(F)C(F)(F)C(F)(F)C(F)(F)C(F)(F)C(F)(F)F [PFHxS, Perfluorohexane sulfonic acid]
- Liver Cyp7a1 gene expression ([1]; 1.25% PFHxS, 28 days): Decreases
- Liver Pparδ gene expression ([1]; 1.25% and 2.5% PFHxS, 28 days): decrease
- Liver Pparγ gene expression ([1]; 1.25% and 5% PFHxS, 28 days): increase
- Liver Pparα gene expression ([1]; 1.25-5% PFHxS, 28 days): No change
- Liver Apoa1 gene expression ([1]; 2.5% PFHxS, 28 days): Decreases
- Liver Serpine1 gene expression, fold increase ([1]; 2.5% PFHxS, 28 days): 52 fold
- Liver Acox1 gene expression, fold increase ([1]; 5% PFHxS, 28 days): 6.7 fold
- Liver Avpr1a gene expression ([1]; 5% PFHxS, 28 days): Decreases
- Liver Cd36 gene expression, fold increase ([1]; 5% PFHxS, 28 days): 23 fold
- Liver Cpt1b gene expression, fold increase ([1]; 5% PFHxS, 28 days): 33 fold
- Liver Cyp4a10 gene expression, fold increase ([1]; 5% PFHxS, 28 days): 22 fold
- Liver Ehhadh gene expression, fold increase ([1]; 5% PFHxS, 28 days): 61 fold
- Liver Lpl gene expression, fold increase ([1]; 5% PFHxS, 28 days): 30 fold
- Liver Pla2g12a gene expression, fold increase ([1]; 5% PFHxS, 28 days): 16 fold
- Liver Acox1 gene expression, fold increase [1, 4]: ~ 6 fold
- Liver Ehhadh gene expression, fold increase [1, 4]: ~ 50 fold
- Liver Cd36 gene expression, fold increase [1, 5]: ~ 25 fold
- Liver Lpl gene expression, fold increase [1, 5]: ~ 25 fold
- Liver weight (% of body weight) increase vs. vehicle-treated mice ([2]; 1.25% PFHxS dermal): 162%
- Spleen weight (% of body) decrease ([2]; 1.25% PFHxS dermal): 25%
- Mass of kidneys not corrected for body weight ([2]; 1.25, 2.5, 5% PFHxS dermal): significant decreases
- Mass of liver not corrected for body weight ([2]; 1.25, 2.5, 5% PFHxS dermal): significant increases
- Mass of spleen not corrected for body weight ([2]; 1.25, 2.5, 5% PFHxS dermal): significant decreases
- Mass of thymus not corrected for body weight ([2]; 1.25, 2.5, 5% PFHxS dermal): significant decreases
- Kidney weight (as % of body weight) ([2]; 1.25-5% PFHxS dermal): No change
- Liver weight (% of body weight) increase vs. vehicle-treated mice ([2]; 2.5% PFHxS dermal): 172%
- Spleen weight (% of body) decrease ([2]; 2.5% PFHxS dermal): 37%
- Thymus weight (% of body) decrease ([2]; 2.5% PFHxS dermal): 44%
- Body weight decrease ([2]; 5% PFHxS dermal): 14%
- Liver weight (% of body weight) increase vs. vehicle-treated mice ([2]; 5% PFHxS dermal): 205%
- Spleen weight (% of body) decrease ([2]; 5% PFHxS dermal): 38%
- Thymus weight (% of body) decrease ([2]; 5% PFHxS dermal): 47%
- Urine PFHxS concentration ([3]; 1.25% PFHxS dermal): 43 µg/mL
- PFHxS serum concentration ([3]; 1.25% PFHxS dermal): 440 µg/mL
- Urine PFHxS concentration ([3]; 2.5% PFHxS dermal): 120 µg/mL
- PFHxS serum concentration ([3]; 2.5% PFHxS dermal): 608 µg/mL
- Urine PFHxS concentration ([3]; 5% PFHxS dermal): 130 µg/mL
- PFHxS serum concentration ([3]; 5% PFHxS dermal): 656 µg/mL
